Experimental data pooled from the literature.
Compare with care: the assays were run in different laboratories.
FLT3: Receptor-type tyrosine-protein kinase FLT3 (FLT3, Homo sapiens, UniProt P36888)
CYP51: Sterol 14-alpha demethylase (CYP51, Trypanosoma cruzi, UniProt Q7Z1V1)
MTNR1A: Melatonin receptor type 1A (MTNR1A, Homo sapiens, UniProt P48039)
F2 trypsin-like site: Prothrombin, trypsin-like site (F2, Bos taurus, UniProt P00735)
Tmem97: Sigma intracellular receptor 2 (Tmem97, Rattus norvegicus, UniProt Q5U3Y7)
HTR2C: 5-hydroxytryptamine receptor 2C (HTR2C, Homo sapiens, UniProt P28335)

Cc1cc2nc3c(=O)[nH]c(=O)nc-3n(C[C@H](O)[C@H](O)[C@H](O)COP(=O)(O)OP(=O)(O)OC[C@H]3O[C@@H](n4cnc5c(N)ncnc54)[C@H](O)[C@@H]3O)c2cc1C
Kd (BMP-2-inducible protein kinase (BMP2K, Homo sapiens, UniProt Q9NSY1); binding; lysate): 0.031 µM

COc1ccc2c(Oc3ccc4c(C(=O)Nc5ccccc5N)cccc4c3)ccnc2c1
IC50 (Mitogen-activated protein kinase 11 (MAPK11, Homo sapiens, UniProt Q15759); enzyme activity, inhibitor): > 0.5 µM

Fc1ccc(Nc2nccc(NC3CCCCC3)n2)cc1
IC50 (FLT3; enzyme activity, inhibitor): 3.3 µM

CC(C)c1ccc(NC(=O)O[C@H](Cn2ccnc2)c2ccc(F)cc2)cc1
Kd (CYP51; binding): 0.032 µM

COC(=O)c1cc(CSc2nnc(C3CC3)[nH]2)cs1
EC50 (MTNR1A; cAMP, agonist, luciferase): 0.00757 µM

CCc1ccc2scc(CCNC(C)=O)c2c1
EC50 (MTNR1A; cAMP, agonist, TR-FRET): 0.0398 µM

Cn1cc(C[C@@H](N)C(=O)O)c2ccccc21
Ki (Dihydrofolate reductase (DHFR, Homo sapiens, UniProt P00374); enzyme activity, inhibitor; pH 7): 810 µM

c1cncc(-c2cccc(Nc3nccc(NC4CCNCC4)n3)c2)c1
IC50 (FLT3; enzyme activity, inhibitor): 0.008 µM

COCC(CNC(C)=O)c1cccc2ccc(OC)cc12 (centres unmarked)
EC50 (MTNR1A; β-arrestin recruitment, agonist): 0.00309 µM

CC(C)(C)[C@H](NC(=O)[C@H](CCONC(=N)N)NC(=O)Cc1ccc(CN)cc1)C(=O)N[C@@H](CCONC(=N)N)C(=O)NCc1ccc(C(=N)N)cc1
Ki (F2 trypsin-like site; enzyme activity, inhibitor; pH 8): 25 µM

CCC(=O)NC1Cc2ccccc2C(c2ccccc2)C1 (centres unmarked)
EC50 (MTNR1A; cAMP, agonist, TR-FRET): 0.282 µM

COC(=O)c1sc(N(C)Cc2ccc(OC)c(O)c2)nc1Cl
EC50 (MTNR1A; cAMP, agonist, luciferase): 0.0145 µM

O=C(NCCN1CCCCC1)c1cc(Br)ccc1OCCF
Ki (Tmem97; ligand displacement, radioligand; cell membranes): 0.0102 µM

O=C(Nc1ccc(Sc2ccc([N+](=O)[O-])cc2)cc1)O[C@H](Cn1ccnc1)c1ccc(Cl)cc1
Kd (CYP51; binding): 0.162 µM

CCCN1CCN(c2ccc(-c3cncc(Cl)c3N3CCC4(CCNC4=O)CC3)cc2)CC1
Kd (Myotonin-protein kinase (DMPK, Homo sapiens, UniProt Q09013); cell-free assay; lysate): 18.4 µM

c1cc(Nc2nccc(NC3CCCCC3)n2)cc(C2CC2)c1
IC50 (FLT3; enzyme activity, inhibitor): 2.59 µM

Nc1nc(NCc2ccc(Oc3ccccc3)cc2)nc(-c2c(F)cccc2CO)n1
Ki (MTNR1A; cell-free assay, radioligand): 5.9 µM

COc1ccc2c(c1)N(Cc1cc(=O)c(OC)co1)CCO2
EC50 (MTNR1A; cAMP, agonist, luciferase): 0.00056 µM

O=C(O)CNC(=O)C(=O)O
Kd (Glutamate dehydrogenase 1, mitochondrial (GLUD1, Bos taurus, UniProt P00366); binding, NMR): 10000 µM

COc1ccc2ccn(CCCCN3CCc4cc(OC)c(OC)cc4C3)c2c1
Ki (Tmem97; ligand displacement, radioligand; cell membranes): 0.00868 µM

COc1cccc2c1CCN(C(=O)c1cc(=O)n(C)cc1Br)C2
EC50 (MTNR1A; cAMP, agonist, luciferase): 0.0963 µM

COc1ccc2ncn(CCNC(C)=O)c2c1
EC50 (MTNR1A; β-arrestin recruitment, agonist): 0.871 µM

Clc1ccc(CNc2cccc(-c3nnc[nH]3)c2)cc1Cl
EC50 (MTNR1A; cAMP, agonist, luciferase): 0.229 µM

O=C(O[C@H](Cn1ccnc1)c1ccccc1)c1ccc(-c2ccccc2)cc1
Kd (CYP51; binding): 0.046 µM

CCCCN1CCN(C2CCCCC2)CC1
Ki (Tmem97; ligand displacement, radioligand; cell membranes): 0.0652 µM

Cc1ccc(C(=O)Nc2ccc(Oc3cc4cnn(C)c4cc3-c3cn[nH]c3)c(F)c2)c(=O)n1-c1ccc(F)cc1
Kd (Tyrosine-protein kinase receptor Tie-1 (TIE1, Homo sapiens, UniProt P35590); binding, competition with immobilised ligand): 0.0009 µM

COc1ccc2[nH]cc(CCNC(C)=O)c2c1I
EC50 (MTNR1A; GTPγS binding, agonist, radiometric; cell membranes): 0.112 µM

c1cncc(C2CCCC(Nc3nccc(NC4CCCCC4)n3)C2)c1 (centres unmarked)
IC50 (FLT3; enzyme activity, inhibitor): > 23 µM

COc1cc2c(CCNC(C)=O)c[nH]c2cc1I
EC50 (MTNR1A; β-arrestin recruitment, agonist): 0.00525 µM

CCc1nnc(SCc2cc(C(=O)OC)cs2)[nH]1
EC50 (MTNR1A; cAMP, agonist, luciferase): 0.0178 µM

CC(C)(C)[C@H](NC(=O)[C@H](CCCNC(=N)N)NC(=O)Cc1ccc(CNC(=N)N)cc1)C(=O)N[C@@H](CCONC(=N)N)C(=O)NCc1ccc(C(=N)N)cc1
Ki (F2 trypsin-like site; enzyme activity, inhibitor; pH 8): 9.6 µM

CN(Cc1ccsc1)c1ccnc(Cl)c1
EC50 (MTNR1A; cAMP, agonist, luciferase): 2.66 µM

Cc1cnc(-c2ccc(-c3ccc(NC(=O)Nc4c(F)cc(F)cc4F)cc3F)c3c2C(=O)NC3)[nH]1
Kd (Aurora kinase C (AURKC, Homo sapiens, UniProt Q9UQB9); binding, competition with immobilised ligand): 0.0011 µM

COC(=O)c1nccc(N(C)CC2CCCCC2O)n1 (centres unmarked)
EC50 (MTNR1A; cAMP, agonist, luciferase): 1.86 µM

Cc1cc(Nc2cc3ncccc3c(N[C@@H]3C[C@H]4CC[C@@H](C3)N4CCC#N)n2)n[nH]1
Kd (Ephrin type-B receptor 6 (EPHB6, Homo sapiens, UniProt O15197); binding, competition with immobilised ligand): 2 µM

CC(C)(C)Nc1ccnc(Nc2cccc(-c3cccnc3)c2)n1
IC50 (FLT3; enzyme activity, inhibitor): 0.013 µM

CC(C)(C)[C@H](NC(=O)[C@H](CCONC(=N)N)NC(=O)Cc1ccc(CNC(=N)N)cc1)C(=O)N[C@@H](CCCCN)C(=O)NCc1ccc(C(=N)N)cc1
Ki (F2 trypsin-like site; enzyme activity, inhibitor; pH 8): 61 µM

c1cncc(-c2cccc(Nc3nccc(NC4CCCC4)n3)c2)c1
IC50 (FLT3; enzyme activity, inhibitor): 0.013 µM

O=C(NCCc1cccc2ccccc12)C1CCC1
EC50 (MTNR1A; cAMP, agonist, TR-FRET): 1.66 µM

C[C@@H]1Cc2ccccc2N1C(=O)NCCCCN(C)[C@@H]1Cc2cccc3[nH]c(=O)n(c23)C1
Ki (HTR2C; ligand displacement, radioligand): > 10 µM

COc1cccc(-c2cccc(Nc3nccc(NC(C)C)n3)c2)c1
IC50 (FLT3; enzyme activity, inhibitor): 6.97 µM

O=C(NCCCn1ccnc1)O[C@@H](Cn1ccnc1)c1ccc(F)cc1
Kd (CYP51; binding): 0.087 µM

COCC(C)Nc1ccnc(Nc2cccc(-c3cccnc3)c2)n1 (centres unmarked)
IC50 (FLT3; enzyme activity, inhibitor): < 0.006 µM

CCc1nc2cc(OCCCCN3CCC(c4cccc(Cl)c4Cl)CC3)ccc2s1
Ki (HTR2C; cell-free assay, radioligand): 0.21 µM
